Experimental data: the M2OR odorant receptor database

Legend:
Details in all cases: stereoisomer not certain
UniProt Q8VF43 = target: T1, UniProt Q8VF43
T1 sequence (whole entry): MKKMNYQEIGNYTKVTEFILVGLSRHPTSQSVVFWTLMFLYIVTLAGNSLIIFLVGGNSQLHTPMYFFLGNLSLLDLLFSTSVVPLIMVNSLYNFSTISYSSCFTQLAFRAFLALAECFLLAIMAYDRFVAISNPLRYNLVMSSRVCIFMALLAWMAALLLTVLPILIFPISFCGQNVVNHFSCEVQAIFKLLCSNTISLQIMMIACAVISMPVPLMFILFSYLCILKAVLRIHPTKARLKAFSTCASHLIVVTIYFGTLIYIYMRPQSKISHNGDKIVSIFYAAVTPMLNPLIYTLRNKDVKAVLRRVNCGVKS
Method in brief: (§1)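 Each receptor–molecule pair is labelled responsive or non-responsive (inactive) according to whether the original authors judged the measured signal statistically different from baseline. The data were taken from the main text and supplementary material of published papers and checked for typos and inconsistencies. Assay methods differed by source, with transient luciferase assays in mammalian cell lines being common.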

UniProt Q8VF52 = target: T2, UniProt Q8VF52
T2 sequence (whole entry): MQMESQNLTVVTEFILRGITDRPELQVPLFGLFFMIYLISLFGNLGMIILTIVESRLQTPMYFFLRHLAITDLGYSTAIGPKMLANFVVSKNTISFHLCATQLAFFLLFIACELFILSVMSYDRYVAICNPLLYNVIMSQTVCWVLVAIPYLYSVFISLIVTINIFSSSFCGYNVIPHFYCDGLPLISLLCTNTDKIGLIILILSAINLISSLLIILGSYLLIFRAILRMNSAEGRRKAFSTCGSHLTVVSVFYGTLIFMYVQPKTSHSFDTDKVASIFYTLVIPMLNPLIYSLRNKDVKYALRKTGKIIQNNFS
Method in brief: as §1

UniProt Q8VFM8 = target: T3, UniProt Q8VFM8
T3 sequence (whole entry): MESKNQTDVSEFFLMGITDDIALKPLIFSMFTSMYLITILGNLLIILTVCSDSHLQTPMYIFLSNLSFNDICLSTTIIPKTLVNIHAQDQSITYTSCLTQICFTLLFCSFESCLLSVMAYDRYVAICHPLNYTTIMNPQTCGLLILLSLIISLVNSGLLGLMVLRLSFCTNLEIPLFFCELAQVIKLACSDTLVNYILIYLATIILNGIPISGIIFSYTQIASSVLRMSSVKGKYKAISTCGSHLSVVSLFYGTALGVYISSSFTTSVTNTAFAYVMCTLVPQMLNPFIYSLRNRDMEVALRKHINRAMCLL
Method in brief: as §1

UniProt Q8VF24 = target: T4, UniProt Q8VF24
T4 sequence (whole entry): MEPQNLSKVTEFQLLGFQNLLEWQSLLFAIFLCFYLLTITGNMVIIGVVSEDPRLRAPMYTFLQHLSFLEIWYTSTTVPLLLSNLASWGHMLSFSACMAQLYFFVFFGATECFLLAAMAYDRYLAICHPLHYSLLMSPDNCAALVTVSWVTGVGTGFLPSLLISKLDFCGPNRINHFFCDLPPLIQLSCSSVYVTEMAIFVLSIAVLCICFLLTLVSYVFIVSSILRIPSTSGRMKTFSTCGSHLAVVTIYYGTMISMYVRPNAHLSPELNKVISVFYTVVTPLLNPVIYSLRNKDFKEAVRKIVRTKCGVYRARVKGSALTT
Method in brief: as §1

UniProt Q8VF44 = target: T5, UniProt Q8VF44
T5 sequence (whole entry): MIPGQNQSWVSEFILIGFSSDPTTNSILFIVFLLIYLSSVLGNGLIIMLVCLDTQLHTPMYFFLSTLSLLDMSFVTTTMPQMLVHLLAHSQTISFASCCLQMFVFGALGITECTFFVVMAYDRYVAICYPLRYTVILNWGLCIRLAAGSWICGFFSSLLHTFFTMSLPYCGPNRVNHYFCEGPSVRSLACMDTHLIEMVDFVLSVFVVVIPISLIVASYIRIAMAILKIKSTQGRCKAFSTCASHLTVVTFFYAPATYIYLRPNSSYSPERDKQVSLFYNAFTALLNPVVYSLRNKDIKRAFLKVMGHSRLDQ
Method in brief: as §1

UniProt Q8VFG6 = target: T6, UniProt Q8VFG6
T6 sequence (whole entry): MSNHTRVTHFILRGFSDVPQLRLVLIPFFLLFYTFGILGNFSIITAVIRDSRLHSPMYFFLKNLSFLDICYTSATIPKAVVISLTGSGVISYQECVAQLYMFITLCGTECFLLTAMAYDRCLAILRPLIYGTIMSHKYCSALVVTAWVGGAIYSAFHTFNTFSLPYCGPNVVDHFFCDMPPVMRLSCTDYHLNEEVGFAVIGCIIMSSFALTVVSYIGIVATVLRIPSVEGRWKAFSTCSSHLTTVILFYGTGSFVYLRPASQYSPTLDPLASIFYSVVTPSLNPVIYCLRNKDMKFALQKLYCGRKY
Method in brief: as §1

UniProt Q8VF73 = target: UniProt Q8VF73
Method in brief: as §1

UniProt Q8VFB8 = target: UniProt Q8VFB8
Method in brief: as §1

Measured: odorant receptor agonist call

UniProt Q8VFB8, sequence (Q8VFB8 as listed by the source): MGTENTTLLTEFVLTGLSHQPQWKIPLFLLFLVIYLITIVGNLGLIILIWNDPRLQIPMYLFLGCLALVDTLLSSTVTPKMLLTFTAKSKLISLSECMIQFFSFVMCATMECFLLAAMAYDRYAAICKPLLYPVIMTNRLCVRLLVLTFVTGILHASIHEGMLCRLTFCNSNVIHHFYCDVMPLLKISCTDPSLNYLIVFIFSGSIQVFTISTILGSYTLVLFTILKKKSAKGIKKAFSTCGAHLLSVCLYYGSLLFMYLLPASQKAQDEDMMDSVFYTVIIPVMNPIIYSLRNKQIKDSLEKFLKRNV
UniProt Q8VF73, sequence (Q8VF73 as listed by the source): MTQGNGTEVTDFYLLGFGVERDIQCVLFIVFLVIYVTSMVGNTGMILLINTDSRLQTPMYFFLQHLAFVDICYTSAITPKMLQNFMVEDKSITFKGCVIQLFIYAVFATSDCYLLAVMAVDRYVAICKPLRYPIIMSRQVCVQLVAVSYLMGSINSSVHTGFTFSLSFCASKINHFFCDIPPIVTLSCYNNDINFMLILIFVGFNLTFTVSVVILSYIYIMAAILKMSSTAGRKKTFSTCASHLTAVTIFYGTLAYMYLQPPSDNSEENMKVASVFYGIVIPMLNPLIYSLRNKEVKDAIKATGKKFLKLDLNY

C=C(C)C1CCC2(C)OC2C1 (centres undefined)
inactive: UniProt Q8VF43 | UniProt Q8VF52 | UniProt Q8VFM8

CCCCCCCCCC(=O)[O-].[H+]
not listed: UniProt Q8VF73 | UniProt Q8VFB8
inactive: all other assays above

CCCCCC(=Cc1ccccc1)C(OC)OC
inactive: UniProt Q8VF43 | UniProt Q8VF52 | UniProt Q8VFM8

CC(CC=O)CCCC(C)(C)O (centres undefined)
inactive: UniProt Q8VF43 | UniProt Q8VF52 | UniProt Q8VFM8

CC=Cc1ccc(OC)cc1
inactive: UniProt Q8VF43 | UniProt Q8VF52 | UniProt Q8VFM8

CCCCCCOC(C)=O
not listed: UniProt Q8VF73 | UniProt Q8VFB8
inactive: all other assays above

C=C(C)C1CCC(C)C(O)C1 (centres undefined)
inactive: UniProt Q8VF43 | UniProt Q8VF52 | UniProt Q8VFM8

CCCCC(C)=O
not listed: UniProt Q8VF73 | UniProt Q8VFB8
inactive: all other assays above

CCC(C(=O)O)c1ccccc1 (centres undefined)
inactive: UniProt Q8VF24 | UniProt Q8VF44 | UniProt Q8VF52 | UniProt Q8VFG6

O=C1Cc2ccccc2O1
active: UniProt Q8VF44
not listed: UniProt Q8VF73 | UniProt Q8VFB8
inactive: all other assays above

CCCCCC(=O)CC
not listed: UniProt Q8VF73 | UniProt Q8VFB8
inactive: all other assays above

c1ccccc1
not listed: UniProt Q8VF73 | UniProt Q8VFB8
inactive: all other assays above

CCOC(=O)C(C)C
not listed: UniProt Q8VF73 | UniProt Q8VFB8
inactive: all other assays above

CCCCCCC(C=O)=Cc1ccccc1
inactive: UniProt Q8VF43 | UniProt Q8VF52 | UniProt Q8VFM8

Cc1c(C)c(C)c(C=O)c(C)c1C
active: UniProt Q8VF52
inactive: UniProt Q8VF43 | UniProt Q8VFM8

CCCCCCC(=O)OCCCC
inactive: UniProt Q8VF43 | UniProt Q8VF52 | UniProt Q8VFM8

CC(=O)OCC=C(C)C
not listed: UniProt Q8VF73 | UniProt Q8VFB8
inactive: all other assays above

CCN(CC)CC
inactive: UniProt Q8VF43 | UniProt Q8VF52 | UniProt Q8VFM8

CC(C)=CCCC(C)=CCO
not listed: UniProt Q8VF73 | UniProt Q8VFB8
inactive: all other assays above

CCCCCCC(=O)[O-].[H+]
inactive: UniProt Q8VF24 | UniProt Q8VF44 | UniProt Q8VF52 | UniProt Q8VFG6

CC(=O)Oc1ccccc1
not listed: UniProt Q8VF73 | UniProt Q8VFB8
inactive: all other assays above

CCCCCO
inactive: UniProt Q8VF24 | UniProt Q8VF44 | UniProt Q8VF52 | UniProt Q8VFG6

O=c1ccc2ccccc2o1
inactive: UniProt Q8VF24 | UniProt Q8VFB8 | UniProt Q8VFG6
active: UniProt Q8VF44 | UniProt Q8VF52 | UniProt Q8VF73

CCCCOC(=O)C(C)OC(=O)CCC (centres undefined)
inactive: UniProt Q8VF24 | UniProt Q8VF44 | UniProt Q8VF52 | UniProt Q8VFG6
